Test results published in ChEMBL document CHEMBL5634107, “The design, synthesis, and inhibition of Clostridioides difficile spore germination by acyclic and bicyclic tertiary amide analogs of cholate” (Eur J Med Chem, 2023).

How the values were obtained:
Clostridioides difficile [1] = assay: Inhibition of spore germination in Clostridium difficile R20291 assessed as residual activity at 125 uM measured every minute for 2 hrs by absorbance based analysis relative to control; format: functional
Outline: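 Single-concentration screen of R20291 spores (OD580 1.0) in 100 mM sodium phosphate, pH 6.0, with 5 mg/mL bicarbonate and 2.5% DMSO. Compound at 125 μM final, in triplicate, with 6 mM taurocholate and 12 mM glycine. OD580 is read each minute for 2 h, normalized to time zero, and compared with untreated spores.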

Clostridioides difficile [2] = assay: Inhibition of spore germination in Clostridium difficile R20291 assessed as inhibition of spore germination measured every minute for 2 hrs by absorbance based analysis; format: functional, organism-based; settings: R20291, 2 h
Outline: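 Spores of strain R20291 diluted to OD580 1.0 in 100 mM sodium phosphate, pH 6.0, with 5 mg/mL sodium bicarbonate. Germinant is 6 mM taurocholate plus 12 mM glycine, with compound at various concentrations. OD580 is read every minute for 2 h and normalized to time zero. Value is fitted from percent germination versus log concentration.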

Compound: C[C@H](CCC(=O)N1CCCC1)[C@H]1CC[C@H]2[C@@H]3[C@H](O)C[C@@H]4C[C@H](O)CC[C@]4(C)[C@H]3C[C@H](O)[C@]12C
- Activity (Clostridioides difficile [1]): 29%
- IC50 (Clostridioides difficile [2]): 38 µM

Compound: C[C@H](CCC(=O)N1CCc2ccccc2C1)[C@H]1CC[C@H]2[C@@H]3[C@H](O)C[C@@H]4C[C@H](O)CC[C@]4(C)[C@H]3C[C@H](O)[C@]12C
- Activity (Clostridioides difficile [1]): 78%

Compound: C[C@H](CCC(=O)N1CCc2cc(F)ccc21)[C@H]1CC[C@H]2[C@@H]3[C@H](O)C[C@@H]4C[C@H](O)CC[C@]4(C)[C@H]3C[C@H](O)[C@]12C
- Activity (Clostridioides difficile [1]): 5%
- IC50 (Clostridioides difficile [2]): 0.4 µM

Compound: C[C@H](CCC(=O)N1CCc2cc(Br)ccc2C1)[C@H]1CC[C@H]2[C@@H]3[C@H](O)C[C@@H]4C[C@H](O)CC[C@]4(C)[C@H]3C[C@H](O)[C@]12C
- Activity (Clostridioides difficile [1]): 100%

Compound: C[C@H](CCC(=O)N1CCC(O)CC1)[C@H]1CC[C@H]2[C@@H]3[C@H](O)C[C@@H]4C[C@H](O)CC[C@]4(C)[C@H]3C[C@H](O)[C@]12C
- Activity (Clostridioides difficile [1]): 88%

Compound: Cc1ccc2c(c1)CCCN2C(=O)CC[C@@H](C)[C@H]1CC[C@H]2[C@@H]3[C@H](O)C[C@@H]4C[C@H](O)CC[C@]4(C)[C@H]3C[C@H](O)[C@]12C
- Activity (Clostridioides difficile [1]): 100%

Compound: C[C@H](CCC(=O)N1CCCCC1)[C@H]1CC[C@H]2[C@@H]3[C@H](O)C[C@@H]4C[C@H](O)CC[C@]4(C)[C@H]3C[C@H](O)[C@]12C
- Activity (Clostridioides difficile [1]): 15%
- IC50 (Clostridioides difficile [2]): 37 µM

Compound: C[C@H](CCC(=O)N1CCc2ccccc21)[C@H]1CC[C@H]2[C@@H]3[C@H](O)C[C@@H]4C[C@H](O)CC[C@]4(C)[C@H]3C[C@H](O)[C@]12C
- Activity (Clostridioides difficile [1]): 4%
- IC50 (Clostridioides difficile [2]): 1 µM

Compound: COc1ccc2c(c1)N(C(=O)CC[C@@H](C)[C@H]1CC[C@H]3[C@@H]4[C@H](O)C[C@@H]5C[C@H](O)CC[C@]5(C)[C@H]4C[C@H](O)[C@]13C)CC2
- Activity (Clostridioides difficile [1]): 100%

Compound: C[C@H](CCC(=O)N(C)c1ccccc1)[C@H]1CC[C@H]2[C@@H]3[C@H](O)C[C@@H]4C[C@H](O)CC[C@]4(C)[C@H]3C[C@H](O)[C@]12C
- Activity (Clostridioides difficile [1]): 31%
- IC50 (Clostridioides difficile [2]): 32 µM

Compound: C[C@H](CCC(=O)N1CCc2cc(Cl)ccc21)[C@H]1CC[C@H]2[C@@H]3[C@H](O)C[C@@H]4C[C@H](O)CC[C@]4(C)[C@H]3C[C@H](O)[C@]12C
- Activity (Clostridioides difficile [1]): 70%

Compound: C[C@H](CCC(=O)N1CCc2c(Cl)cccc21)[C@H]1CC[C@H]2[C@@H]3[C@H](O)C[C@@H]4C[C@H](O)CC[C@]4(C)[C@H]3C[C@H](O)[C@]12C
- Activity (Clostridioides difficile [1]): 95%

Compound: C[C@H](CCC(=O)N1CCCc2ccccc21)[C@H]1CC[C@H]2[C@@H]3[C@H](O)C[C@@H]4C[C@H](O)CC[C@]4(C)[C@H]3C[C@H](O)[C@]12C
- Activity (Clostridioides difficile [1]): 17%
- IC50 (Clostridioides difficile [2]): 22 µM

Compound: Cc1ccc2c(c1)CCN2C(=O)CC[C@@H](C)[C@H]1CC[C@H]2[C@@H]3[C@H](O)C[C@@H]4C[C@H](O)CC[C@]4(C)[C@H]3C[C@H](O)[C@]12C
- Activity (Clostridioides difficile [1]): 100%

Compound: COc1ccc2c(c1)CCN(C(=O)CC[C@@H](C)[C@H]1CC[C@H]3[C@@H]4[C@H](O)C[C@@H]5C[C@H](O)CC[C@]5(C)[C@H]4C[C@H](O)[C@]13C)C2
- Activity (Clostridioides difficile [1]): 100%

Compound: CCN(CC)C(=O)CC[C@@H](C)[C@H]1CC[C@H]2[C@@H]3[C@H](O)C[C@@H]4C[C@H](O)CC[C@]4(C)[C@H]3C[C@H](O)[C@]12C
- Activity (Clostridioides difficile [1]): 0.05%
- IC50 (Clostridioides difficile [2]): 29 µM

Compound: C[C@H](CCC(=O)N1CCc2cc(Br)ccc21)[C@H]1CC[C@H]2[C@@H]3[C@H](O)C[C@@H]4C[C@H](O)CC[C@]4(C)[C@H]3C[C@H](O)[C@]12C
- Activity (Clostridioides difficile [1]): 90%
